Measured values: ChEMBL document CHEMBL1126902, “Synthesis, chemical reactivity, and antitumor evaluation of congeners of carmethizole hydrochloride, an experimental "acylated vinylogous carbinolamine" tumor inhibitor” (J Med Chem, 1993)

Experiments:
P388 [1] = assay: Change in tumor cell population in ip implanted P388 Leukemia in mice after administration of compound at 12.5 mg/kg; type: functional, Mus musculus; conditions: route intraperitoneal
How it was run: (§1)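 Female Portage-CD2F1 mice were inoculated ip with ascitic fluid holding ca. 5.2×10^6 P388 cells. Dosing was ip on days 1-5, starting 24 h after inoculation, by average body weight, as a solution or suspension in saline plus Tween 80. KE is the net log change in viable tumor cell population from start to end of the treatment period.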

A549 = assay: Concentration required to inhibit tumor growth in A549, human lung carcinoma (NSCLC) cell line; type: functional, cell-based
How it was run: (§2)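 Cells grown in RPMI 1640 with 5% fetal calf serum, 5% NuSerum IV and 20 mM HEPES, seeded and allowed to adhere overnight. Compound dissolved in RPMI-1640 plus HEPES and tested over a 5 log range (10 concentrations) for 72 h. Read-out by sulforhodamine B assay. Median-effect dose derived by nonlinear regression of the concentration-effect curve.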

P388 [2] = assay: Change in tumor cell population in ip implanted P388 Leukemia in mice after administration of compound at 100 mg/kg; toxic; type: functional, organism-based; set-up: dose 100 mg/kg; conditions: Mus musculus; how it was run: as §1
P388 [3] = assay: Percent increase in life span of dying mice tested in vivo at 25 mg/kg against ip implanted P388 Leukemia in mice; type: functional; conditions: Mus musculus, route intraperitoneal
How it was run: (§3)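 Portage-CD2F1 female mice inoculated ip with ascitic fluid carrying ca. 5.2×10^6 P388 leukemia cells. Drug given ip daily on days 1-5, starting 24 h after inoculation, dosed by average body weight. %ILS is from the median day of death of dying mice versus controls.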

[4] = Percent increase in life span of dying mice tested in vivo at 100 mg/kg against ip implanted LOX amelanotic melanoma in mice (60-day survivors); type: functional; conditions: Mus musculus, 1440 h, route intraperitoneal
How it was run: (§4)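 Female CD2F1 mice implanted ip with ascitic fluid carrying ca. 1.7×10^6 LOX amelanotic melanoma cells. Drug given ip on days 1, 5 and 9, starting 24 h after implant, dosed by exact body weight; solutions or suspensions made fresh daily. %ILS is from the median day of death of dying mice versus controls, excluding 60-day survivors.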

Mus musculus = assay: Change in tumor cell population in ip implanted LOX amelanotic melanoma in mice after administration of compound at 200 mg/kg; toxic; type: functional, organism-based; set-up: dose 200 mg/kg
How it was run: (§5)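 Female CD2F1 mice were implanted ip with ascitic fluid holding ca. 1.7×10^6 LOX cells. Dosing was ip on days 1, 5 and 9, starting 24 h after implantation, by exact body weight, as a solution or suspension in saline plus Tween 80, freshly prepared daily. KE is the net log change in viable tumor cells from start to end of treatment. Bracketed KE assumes Poisson survival, with 60-day survivors tumor-free.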

[5] = Percent increase in life span of dying mice tested in vivo at 200 mg/kg against ip implanted LOX amelanotic melanoma in mice (60-day survivors); type: functional; conditions: Mus musculus, 1440 h, route intraperitoneal; how it was run: as §4
[6] = Change in tumor cell population in ip implanted LOX amelanotic melanoma in mice after administration of compound at 100 mg/kg; type: functional, Mus musculus; conditions: route intraperitoneal; how it was run: as §5
P388 [7] = assay: Percent increase in life span of dying mice tested in vivo at 100 mg/kg against ip implanted P388 Leukemia in mice; type: functional; conditions: Mus musculus, route intraperitoneal; how it was run: as §3
L1210 (Mus musculus) = assay: Concentration required to inhibit tumor growth in L1210, murine lymphocytic leukemia cell line
HT-29 = assay: Concentration required to inhibit tumor growth in HT29, human colon adenocarcinoma cell line; type: functional, cell-based; how it was run: as §2
[8] = Percent increase in life span of dying mice tested in vivo at 50 mg/kg against ip implanted LOX amelanotic melanoma in mice (60-day survivors); type: functional; conditions: Mus musculus, 1440 h, route intraperitoneal; how it was run: as §4
[9] = Concentration required to inhibit tumor growth in […], human breast adenocarcinoma cell line; type: functional; how it was run: as §2
P388 [10] = assay: Change in tumor cell population in ip implanted P388 Leukemia in mice after administration of compound at 25 mg/kg; type: functional, Mus musculus; conditions: route intraperitoneal; how it was run: as §1
[11] = test system: LOX amelanotic melanoma (human); assay: Percent increase in life span of dying mice tested in vivo at 25 mg/kg against ip implanted LOX amelanotic melanoma in mice (60-day survivors); conditions: Mus musculus, 1440 h
[12] = test system: LOX amelanotic melanoma (human); assay: Change in tumor cell population in ip implanted LOX amelanotic melanoma in mice after administration of compound at 25 mg/kg; conditions: route intraperitoneal
P388 [13] = assay: Percent increase in life span of dying mice tested in vivo at 50 mg/kg against ip implanted P388 Leukemia in mice; type: functional; conditions: Mus musculus, route intraperitoneal; how it was run: as §3
P388 [14] = assay: Percent increase in life span of dying mice tested in vivo at 12.5 mg/kg against ip implanted P388 Leukemia in mice; type: functional; conditions: Mus musculus, route intraperitoneal; how it was run: as §3
[15] = Concentration required to inhibit tumor growth in PSN-1, human pancreatic carcinoma cell line; type: functional
How it was run: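 PSN-1 pancreatic carcinoma cells exposed to compound dissolved in RPMI-1640 plus HEPES at its maximum soluble concentration for 72 h. Read-out by sulforhodamine B colorimetric assay.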

[16] = Change in tumor cell population in ip implanted LOX amelanotic melanoma in mice after administration of compound at 50 mg/kg; type: functional, Mus musculus; conditions: route intraperitoneal; how it was run: as §5
P388 [17] = assay: Change in tumor cell population in ip implanted P388 Leukemia in mice after administration of compound at 50 mg/kg; toxic; type: functional, organism-based; set-up: dose 50 mg/kg; conditions: Mus musculus
How it was run: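 P388 leukemia: ascitic fluid with ca. 5.2×10^6 cells inoculated ip into Portage-CD₂F₁ female mice. Drug given ip on days 1-5, starting 24 h after inoculation, dosed by average body weight. Vehicle was saline plus Tween 80, as a solution or suspension. KE = net log change in viable tumor cells from start to end of treatment.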

[18] = Change in tumor cell population in ip implanted LOX amelanotic melanoma in mice after administration of compound at 53 mg/kg; type: functional, Mus musculus; conditions: route intraperitoneal; how it was run: as §5
[19] = Change in tumor cell population in ip implanted LOX amelanotic melanoma in mice after administration of compound at 212 mg/kg; type: functional, Mus musculus; conditions: route intraperitoneal; how it was run: as §5
[20] = Percent increase in life span of dying mice tested in vivo at 106 mg/kg against ip implanted LOX amelanotic melanoma in mice (60-day survivors); type: functional; conditions: Mus musculus, 1440 h, route intraperitoneal; how it was run: as §4
[21] = Change in tumor cell population in ip implanted LOX amelanotic melanoma in mice after administration of compound at 106 mg/kg; type: functional, Mus musculus; conditions: route intraperitoneal; how it was run: as §5
[22] = Percent increase in life span of dying mice tested in vivo at 53 mg/kg against ip implanted LOX amelanotic melanoma in mice (60-day survivors); type: functional; conditions: Mus musculus, 1440 h, route intraperitoneal; how it was run: as §4
[23] = Percent increase in life span of dying mice tested in vivo at 212 mg/kg against ip implanted LOX amelanotic melanoma in mice (60-day survivors); type: functional; conditions: Mus musculus, 1440 h, route intraperitoneal; how it was run: as §4
[24] = Percent increase in life span of dying mice tested in vivo at 26.5 mg/kg against ip implanted LOX amelanotic melanoma in mice (60-day survivors); type: functional; conditions: Mus musculus, 1440 h, route intraperitoneal; how it was run: as §4
[25] = Change in tumor cell population in ip implanted LOX amelanotic melanoma in mice after administration of compound at 26.5 mg/kg; type: functional, Mus musculus; conditions: route intraperitoneal; how it was run: as §5

CNC(=O)OCc1nc(SC)n(C)c1COC(=O)NC
KE (P388 [1]): -1.5
IC50 (A549): 218 µM
KE (P388 [2]): Toxic
ILS at 25 mg/kg (P388 [3]): 96%
ILS at 100 mg/kg [4]: 143%
KE (Mus musculus): Toxic
ILS at 200 mg/kg [5]: -24%
KE [6]: -4
ILS at 100 mg/kg (P388 [7]): -34%
IC50 (L1210 (Mus musculus)): 4.3 µM
IC50 (HT-29; Homo sapiens, HT-29): 162 µM
IC50 (HT-29; ht-29): 108 µM
ILS at 50 mg/kg [8]: 117%
IC50 [9]: 347 µM
KE (P388 [10]): -4.1
ILS at 25 mg/kg [11]: 34%
KE [12]: 0.3
ILS at 50 mg/kg (P388 [13]): 17%
ILS at 12.5 mg/kg (P388 [14]): 59%
IC50 [15]: 110 µM
KE [16]: -2.9
KE (P388 [17]): Toxic

CNC(=O)OCc1nc(SC2CCCCO2)n(C)c1COC(=O)NC (stereo not given)
KE [18]: 1
KE [19]: 1.3
ILS at 106 mg/kg [20]: 15%
KE [21]: 1
ILS at 53 mg/kg [22]: 15%
ILS at 212 mg/kg [23]: 8%
ILS at 26.5 mg/kg [24]: 11%
KE [25]: 1.2
